Measurements published in publication PMC4800303 (British Journal of Cancer, 2016).
≈ marks a conversion by molar mass, not a printed value.

Assays:
[1] = test system: Total Rb; experiment: Abemaciclib-mediated inhibition of Total Rb in xenograft tumours; format: in vivo, mice; settings: 50 mg kg^−1 every day
Method in brief: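 Colo-205 xenograft mice given abemaciclib 50 mg kg⁻¹ orally once daily for 56 days; tumour collected at 28 and 56 days, n=5 per time point. Tumour lysates assayed for Total Rb alongside pRb, TopoIIα and pHH3. Data were added to a refit of the cell-cycle PK/PD model.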

[2] = test system: phospho-(ser780)-Rb (pRb); format: in vivo, mice; settings: Mus musculus, COLO 205, read-out: IC50,Abemaciclib
Method in brief: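 Semimechanistic PK/PD model with four sequential transit compartments (early G1, late G1, S, G2/M). pRb, TopoIIα and pHH3 represent late G1, S and G2/M phase density. Model refitted to colo-205 xenograft biomarker data, including Total Rb after single or daily oral 50 mg kg⁻¹ abemaciclib. Population approach for longitudinal data. IC50 is an estimated model parameter.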

[3] = Pharmacokinetics in xenograft tumour-bearing mice; format: in vivo; settings: vemurafenib and abemaciclib coadministered; data not shown
[4] = test system: BRAF-mutated (V600E/K) metastatic melanoma; settings: pivotal phase III registration trial; ref Chapman et al., 2011; cited from earlier work
[5] = test system: Cyclin D1; experiment: Biomarker model: effect of vemurafenib on Cyclin D1 in A375 xenograft tumours; format: in vivo, mice
Method in brief: (§1)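 A375 xenograft mice given single oral vemurafenib: 15 mg kg⁻¹ with blood and tumour at 1, 2, 6, 12, 24, 48 h; 7.5, 30 or 60 mg kg⁻¹ with sampling at 4, 8, 24 h; n=5 per time point. Tumour biomarkers expressed as percentage of vehicle control. Plasma PK fitted by one-compartment model with saturable absorption; indirect response model links concentration to pMEK, driving pERK; values from model fitting/simulation.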

[6] = test system: pRb; experiment: Biomarker model: effect of vemurafenib on pRb in A375 xenograft tumours; format: in vivo, mice; settings: Mus musculus, A-375, read-out: Inhibition of pRb
Method in brief: as §1

[7] = test system: phospho-(thr202/tyr204)-ERK (pERK); experiment: Biomarker model: effect of vemurafenib on pERK in A375 xenograft tumours; format: in vivo, mice
Method in brief: as §1

[8] = test system: A375 xenograft tumours; experiment: Tumour growth inhibition and tumour model in A375 xenograft tumours; format: in vivo, mice; settings: continuous vemurafenib treatment; estimated
Method in brief: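 A375 xenograft mice received vemurafenib 15 mg kg⁻¹ twice daily for 48 days to allow resistance. They then received abemaciclib 90 mg kg⁻¹ daily or continued vemurafenib for 28 days (n=8 per group), with vehicle controls (n=8). Tumour size was measured every 3–4 days for ∼13 weeks. Time to resistance was estimated by the tumour growth model with a modulator compartment.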

[9] = test system: phospho-(ser217/221)-mitogen-activated protein kinase kinase (pMEK); format: in vivo, mice; settings: after a 15 mg kg^−1 dose of vemurafenib
Method in brief: as §1

[10] = after a 15 mg kg^−1 dose of vemurafenib
[11] = continuous vemurafenib, at time to resistance (∼30 days), model

Compound	Inhibition of Total Rb [1]	IC50 [2]	Pharmacokinetics after coadministration [3]	Progression-free survival (PFS) [4]	inhibition at 15 mg/kg ([5]; Mus musculus, A-375, read-out: Inhibition of Cyclin D1)	Time of maximum inhibition of Cyclin D1 [5, 10]	Elevation of Cyclin D1 over baseline at resistance [5, 11]	inhibition at 15 mg/kg [6]	Time of maximum inhibition of pERK [7, 10]	Elevation of pERK over baseline at resistance [7, 11]	Time to resistance [8]	Time of maximum inhibition of pMEK [9]
CCN1CCN(Cc2ccc(Nc3ncc(F)c(-c4cc(F)c5nc(C)n(C(C)C)c5c4)n3)nc2)CC1 [abemaciclib]	~40%	4.99 ng/mL (≈ 9.85 nM)	neither vemurafenib nor abemaciclib exhibited altered pharmacokinetics after coadministration	–	–	–	–	–	–	–	–	–
CN(C)/N=N/c1[nH]cnc1C(N)=O [dacarbazine]	–	–	–	1.6 months	–	–	–	–	–	–	–	–
CCCS(=O)(=O)Nc1ccc(F)c(C(=O)c2c[nH]c3ncc(-c4ccc(Cl)cc4)cc23)c1F [vemurafenib]	–	–	neither vemurafenib nor abemaciclib exhibited altered pharmacokinetics after coadministration	5.3 months	33%	10 h	nearly twofold	50%	2 h	nearly twofold	~30 days	2 h
